Test results taken from ChEMBL document CHEMBL3124900, “Discovery and early clinical evaluation of BMS-605339, a potent and orally efficacious tripeptidic acylsulfonamide NS3 protease inhibitor for the treatment of hepatitis C virus infection” (J Med Chem, 2014).

Tests used:
[1] = (§1) AUC in intraduodenally dosed Sprague-Dawley rat plasma measured over 4 hrs by LC/MS/MS analysis; assay type: ADME, organism-based; set-up: time < 4 hr, route intraduodenal; details: Sprague-Dawley, plasma
How it was run: (§2)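 Abbreviated rat screen: surgically prepared rats were dosed intraduodenally. Plasma was sampled over 4 h, and liver was collected at the 4 h end point. Plasma was precipitated with two volumes of ACN plus internal standard. Liver was weighed and homogenized in 2 volumes of 20% Hanks buffered salt solution/80% ACN. Both were quantified by LC/MS/MS.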

Hepatitis C virus = assay: Antiviral activity against Hepatitis C virus genotype 1b Con1 after 4 days by cell-based replicon assay; assay type: functional, organism-based, Hepacivirus hominis; details: isolate Con1, 96 h
[2] = Cytotoxicity against human HuH7 cells; assay type: cell-based; details: Huh-7 cells
[3] = Inhibition of Hepatitis C virus genotype 1a H77 recombinant NS3/4A protease expressed in Escherichia coli BL21 (DE3) cell using Ac-Asp-Glu-Asp(EDANS)-Glu-Glu-Abu[C(O)-O]-Ala-Ser-Lys(DABCYL)-NH2 as substrate by FRET assay; set-up: species or system Hepatitis C virus (isolate H77)
Liver = assay: Drug uptake in intraduodenally dosed Sprague-Dawley rat liver measured per gm of tissue over 4 hrs by LC/MS/MS analysis; assay type: ADME, organism-based; details: in vivo, other; how it was run: as §2
[4] = AUC in Sprague-Dawley rat at 15 mg/kg, po administered via gavage by LC/MS/MS analysis; assay type: ADME, organism-based; set-up: dose 15 mg/kg, route oral; details: plasma
[5] = Apparent terminal half life in Sprague-Dawley rat at 5 mg/kg, iv by LC/MS/MS analysis; assay type: ADME, organism-based; set-up: dose 5 mg/kg, route intravenous; details: in vivo, read-out: betat1/2(app) (converted)
[6] = Whole body plasma clearance in Sprague-Dawley rat at 5 mg/kg, iv by LC/MS/MS analysis; assay type: ADME, organism-based; set-up: dose 5 mg/kg, route intravenous
[7] = Oral bioavailability in Sprague-Dawley rat at 15 mg/kg administered via gavage by LC/MS/MS analysis; assay type: ADME, organism-based; details: in vivo
[8] = Drug uptake in iv dosed Sprague-Dawley rat liver measured after 24 hrs by LC/MS/MS analysis; assay type: ADME, organism-based; details: read-out: Drug uptake
[9] = Drug uptake in Sprague-Dawley rat liver at 15 mg/kg, po administered via gavage measured after 24 hrs by LC/MS/MS analysis; assay type: ADME, organism-based; set-up: dose 15 mg/kg, route oral; details: read-out: Drug uptake
How it was run: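 Rats were dosed orally at 15 mg/kg, and liver and plasma were collected 24 h post-dose. Plasma was treated with two volumes of ACN containing internal standard. Tissue was homogenized in 2 volumes of 20% HBSS/80% ACN. Analysis was by LC/MS/MS on a C18 column at 60 °C, using an ammonium formate/formic acid water–methanol gradient, SRM detection and a 5 nM LLQ.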

[10] = Drug uptake in Sprague-Dawley rat liver at 20 mg/kg, po administered via gavage measured after 4 hrs by LC/MS/MS analysis; assay type: ADME, organism-based; set-up: dose 20 mg/kg, route oral; details: read-out: Drug uptake
[11] = Drug uptake in Sprague-Dawley rat liver at 20 mg/kg, po administered via gavage measured after 8 hrs by LC/MS/MS analysis; assay type: ADME, organism-based; set-up: dose 20 mg/kg, route oral; details: read-out: Drug uptake
[12] = Plasma concentration in Sprague-Dawley rat at 20 mg/kg, po administered via gavage measured after 8 hrs by LC/MS/MS analysis; assay type: ADME, organism-based; set-up: dose 20 mg/kg, route oral
[13] = AUC in Beagle dog at 3 mg/kg by LC/MS/MS analysis; assay type: ADME, organism-based, Canis lupus familiaris; set-up: dose 3 mg/kg; details: plasma
[14] = AUC in Sprague-Dawley rat at 20 mg/kg, po administered via gavage by LC/MS/MS analysis; assay type: ADME, organism-based; set-up: dose 20 mg/kg, route oral; details: plasma
[15] = Apparent terminal half life in Beagle dog at 3 mg/kg, iv by LC/MS/MS analysis; assay type: ADME, organism-based, Canis lupus familiaris; set-up: dose 3 mg/kg, route intravenous; details: in vivo, read-out: betat1/2(app) (converted)
[16] = Half life in dog liver microsomes at 3 uM by LC/MS/MS analysis; assay type: ADME, Canis lupus familiaris
How it was run: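 Pooled liver microsomes were run in triplicate per species. Each incubation held 3 μM test compound in 0.1 M potassium phosphate pH 7.4 at 37 °C, with 0.9 mg/mL microsomal protein, 0.033 mM MgCl2 and an NADPH-regenerating system. Proteins were precipitated with two volumes of ACN containing internal standard, and supernatants were analysed by LC/MS/MS.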

[17] = Whole body plasma clearance in Beagle dog at 3 mg/kg, iv by LC/MS/MS analysis; assay type: ADME, organism-based, Canis lupus familiaris; set-up: dose 3 mg/kg, route intravenous
[18] = Plasma concentration in Sprague-Dawley rat at 20 mg/kg, po administered via gavage measured after 4 hrs by LC/MS/MS analysis; assay type: ADME, organism-based; set-up: dose 20 mg/kg, route oral
Plasma = assay: as §1; assay type: ADME, organism-based; set-up: time < 4 hr, route intraduodenal; details: in vivo, other, 4 h, BLD = below limit of detection; how it was run: as §2

Compound	AUC at 4 h [1]	EC50 (Hepatitis C virus)	CC50 [2]	IC50 [3]	Drug uptake (Liver)	AUC [4]	half-life [5]	clearance [6]	bioavailability [7]	other results
C=C[C@@H]1C[C@]1(NC(=O)[C@@H]1C[C@@H](Oc2nccc3ccccc23)CN1C(=O)[C@@H](NC(=O)OC(C)(C)C)C(C)(C)C)C(=O)NS(=O)(=O)C1CC1	0.75 µM·h	60 nM	> 100000 nM	7 nM	28094 ng	2.67 µM·h	2.2 h	19 mL/min/kg	–	–
C=C[C@@H]1C[C@]1(NC(=O)[C@@H]1C[C@@H](Oc2nccc3cc(OC)ccc23)CN1C(=O)[C@@H](NC(=O)OC(C)(C)C)C(C)C)C(=O)NS(=O)(=O)C1CC1	–	33 nM	> 100000 nM	2 nM	–	10.5 µM·h	2.9 h	7.8 mL/min/kg	28%	–
C=C[C@@H]1C[C@]1(NC(=O)[C@@H]1C[C@@H](Oc2ncc(OC)c3ccccc23)CN1C(=O)[C@@H](NC(=O)OC(C)(C)C)C(C)(C)C)C(=O)NS(=O)(=O)C1CC1	0.28 µM·h	19 nM	76000 nM	2 nM	232200 ng	0.37 µM·h	9.8 h	182 mL/min/kg	–	concentration at 24 h [8]: 8000 nM; concentration at 24 h [9]: 4200 nM
C=C[C@@H]1C[C@]1(NC(=O)[C@@H]1C[C@@H](Oc2nccc3c(OC)cccc23)CN1C(=O)[C@@H](NC(=O)OC(C)(C)C)C(C)(C)C)C(=O)NS(=O)(=O)C1CC1	2.36 µM·h	25 nM	> 100000 nM	1 nM	51260 ng	3.74 µM·h	2.2 h	6 mL/min/kg	9%	–
C=C[C@@H]1C[C@]1(NC(=O)[C@@H]1C[C@@H](Oc2nccc3cc(F)ccc23)CN1C(=O)[C@@H](NC(=O)OC(C)(C)C)C(C)(C)C)C(=O)NS(=O)(=O)C1CC1	1.46 µM·h	117 nM	> 100000 nM	87 nM	69560 ng	–	–	–	–	–
C=C[C@@H]1C[C@]1(NC(=O)[C@@H]1C[C@@H](Oc2cc(-c3ccccc3)nc3cc(OC)ccc23)CN1C(=O)[C@@H](NC(=O)OC(C)(C)C)C(C)(C)C)C(=O)NS(=O)(=O)C1CC1	0.077 µM·h	4 nM	–	1 nM	7850 ng	0.577 µM·h	1 h	55 mL/min/kg	–	concentration at 4 h [10]: 5800 nM; concentration at 8 h [11]: 600 nM; concentration at 8 h [12]: 4 nM; AUC [13]: 2 µM·h; AUC [14]: 0.73 µM·h; half-life [15]: 0.6 h; half-life at 3 µM [16]: 2.83 h; clearance [17]: 16 mL/min/kg; concentration at 4 h [18]: 580 nM
C=C[C@@H]1C[C@]1(NC(=O)[C@@H]1C[C@@H](Oc2cncc3cc(OC)ccc23)CN1C(=O)[C@@H](NC(=O)OC(C)(C)C)C(C)(C)C)C(=O)NS(=O)(=O)C1CC1	0.38 µM·h	42 nM	> 100000 nM	2 nM	1205 ng	–	–	–	–	–
C=C[C@@H]1C[C@]1(NC(=O)[C@@H]1C[C@@H](Oc2nccc3c(Cl)cccc23)CN1C(=O)[C@@H](NC(=O)OC(C)(C)C)C(C)(C)C)C(=O)NS(=O)(=O)C1CC1	5.5 µM·h	25 nM	38000 nM	1 nM	36160 ng	2.08 µM·h	6.6 h	7 mL/min/kg	6%	–
C=C[C@@H]1C[C@]1(NC(=O)[C@@H]1C[C@@H](Oc2nccc3cc(OC)ccc23)CN1C(=O)[C@@H](NC(=O)OC(C)(C)C)C(C)(C)C)C(=O)O	–	2000 nM	> 100000 nM	247 nM	–	–	–	–	–	AUC (Plasma): BLD; Drug uptake (Liver; BLD = below limit of detection): BLD
C=C[C@@H]1C[C@]1(NC(=O)[C@@H]1C[C@@H](Oc2nccc3cc(N4CCOCC4)ccc23)CN1C(=O)[C@@H](NC(=O)OC(C)(C)C)C(C)(C)C)C(=O)NS(=O)(=O)C1CC1	0.46 µM·h	26 nM	> 100000 nM	3 nM	1018 ng	–	–	–	–	–
C=C[C@@H]1C[C@]1(NC(=O)[C@@H]1C[C@@H](Oc2nccc3cc(OC)ccc23)CN1C(=O)[C@@H](NC(=O)O[C@H]1CCOC1)C(C)(C)C)C(=O)NS(=O)(=O)C1CC1	–	70 nM	> 100000 nM	9 nM	–	0.13 µM·h	0.67 h	49 mL/min/kg	3%	–
C=C[C@@H]1C[C@]1(NC(=O)[C@@H]1C[C@@H](Oc2ncnc3cc(OC)ccc23)CN1C(=O)[C@@H](NC(=O)OC(C)(C)C)C(C)(C)C)C(=O)NS(=O)(=O)C1CC1	0.11 µM·h	18 nM	> 100000 nM	2 nM	2319 ng	–	–	–	–	–
C=C[C@@H]1C[C@]1(NC(=O)[C@@H]1C[C@@H](Oc2ncc(OC)c3cc(OC)ccc23)CN1C(=O)[C@@H](NC(=O)OC(C)(C)C)C(C)(C)C)C(=O)NS(=O)(=O)C1CC1	–	2 nM	45000 nM	1 nM	–	0.194 µM·h	3.1 h	27 mL/min/kg	2%	–
C=C[C@@H]1C[C@]1(NC(=O)[C@@H]1C[C@@H](Oc2nccc3c(C)cccc23)CN1C(=O)[C@@H](NC(=O)OC(C)(C)C)C(C)(C)C)C(=O)NS(=O)(=O)C1CC1	6.36 µM·h	40 nM	89000 nM	5 nM	160300 ng	–	–	–	–	–
C=C[C@@H]1C[C@]1(NC(=O)[C@@H]1C[C@@H](Oc2nccc3cc(OCC)ccc23)CN1C(=O)[C@@H](NC(=O)OC(C)(C)C)C(C)(C)C)C(=O)NS(=O)(=O)C1CC1	1.83 µM·h	12 nM	74000 nM	3 nM	14630 ng	–	–	–	–	–
C=C[C@@H]1C[C@]1(NC(=O)[C@@H]1C[C@@H](Oc2ncc(C)c3ccccc23)CN1C(=O)[C@@H](NC(=O)OC(C)(C)C)C(C)(C)C)C(=O)NS(=O)(=O)C1CC1	0.2 µM·h	50 nM	71000 nM	1 nM	97240 ng	–	–	–	–	–
CC[C@@H]1C[C@]1(NC(=O)[C@@H]1C[C@@H](Oc2nccc3cc(OC)ccc23)CN1C(=O)[C@@H](NC(=O)OC(C)(C)C)C(C)(C)C)C(=O)NS(=O)(=O)C1CC1	–	22 nM	> 100000 nM	6 nM	–	0.58 µM·h	4.2 h	17 mL/min/kg	4%	–
C=C[C@@H]1C[C@]1(NC(=O)[C@@H]1C[C@@H](Oc2nc(-c3ccccc3)cc3cc(OC)ccc23)CN1C(=O)[C@@H](NC(=O)OC(C)(C)C)C(C)(C)C)C(=O)NS(=O)(=O)C1CC1	1.11 µM·h	4 nM	13000 nM	1 nM	72910 ng	–	–	–	–	–
